One compound from ChEMBL document CHEMBL5705905, “Pharmacological targeting of kinases MST1 and MST2 augments tissue repair and regeneration” (Sci Transl Med, 2016) can be followed below.

As a reminder, the IC50 is the concentration needed to halve the response being measured. Usually Tmax stands for the time at which the peak concentration occurs.

For series [1], the target named is Serine/threonine-protein kinase N1 (Homo sapiens) (UniProt Q16512). As to the kind of experiment: Inhibition of PKN1 (unknown origin) assessed as remaining activity at 1 uM by Kinome scan method relative to control.
For series [2], the target named is Casein kinase I isoform gamma-1 (Homo sapiens) (UniProt Q9HCP0). Description: Inhibition of CSNK1G1 (unknown origin) assessed as remaining activity at 1 uM by Kinome scan method relative to control. Put shortly:
(§1)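 Active-site-dependent competition-binding profiling (KINOMEscan) at 1 μM against a 468-kinase panel; compound supplied from a 10 mM DMSO stock. Read-out is ctrl% = (test signal − positive control signal)/(negative control signal − positive control signal) × 100. DMSO is the negative control (100%) and a control compound the positive control (0%). Lower ctrl% means tighter binding.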

The target in series [3] is Serine/threonine-protein kinase Chk1 (Homo sapiens) (UniProt O14757). Description: Inhibition of CHEK1 (unknown origin) assessed as remaining activity at 1 uM by Kinome scan method relative to control. Put shortly: as §1
In series [4] the target is T1, Serine/threonine-protein kinase 3 (Homo sapiens, UniProt Q13188).
T1 sequence (Q13188 whole entry): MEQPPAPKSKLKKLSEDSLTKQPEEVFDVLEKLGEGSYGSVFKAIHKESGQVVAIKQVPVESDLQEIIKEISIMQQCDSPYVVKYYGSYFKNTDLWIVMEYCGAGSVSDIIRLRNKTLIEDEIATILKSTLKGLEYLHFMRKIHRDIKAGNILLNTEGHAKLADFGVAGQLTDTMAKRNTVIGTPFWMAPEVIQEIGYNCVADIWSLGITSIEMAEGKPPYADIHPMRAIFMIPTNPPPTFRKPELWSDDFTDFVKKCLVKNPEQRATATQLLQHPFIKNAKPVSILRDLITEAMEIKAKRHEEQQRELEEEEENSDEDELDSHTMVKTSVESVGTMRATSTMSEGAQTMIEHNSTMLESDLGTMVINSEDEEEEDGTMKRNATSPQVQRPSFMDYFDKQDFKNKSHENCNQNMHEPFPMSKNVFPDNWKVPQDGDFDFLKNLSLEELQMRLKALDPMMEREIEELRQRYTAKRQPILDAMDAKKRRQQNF
As to the kind of experiment: Inhibition of recombinant His-tagged full-length MST2 (unknown origin) expressing in Escherichia coli assessed as GST-tagged MOB1a phosphorylation level incubated for 30 mins by immunoblot analysis. For orientation: A western blot detects proteins with antibodies after separation by electrophoresis.

The target in series [5] is Serine/threonine-protein kinase NIM1 (Homo sapiens) (UniProt Q8IY84). Description: Inhibition of NIM1 (unknown origin) assessed as remaining activity at 1 uM by Kinome scan method relative to control.
Series [6] addresses Mitogen-activated protein kinase 7 (Homo sapiens) (UniProt Q13164). Description: Inhibition of ERK5 (unknown origin) assessed as remaining activity at 1 uM by Kinome scan method relative to control.
Series [7] addresses Dual specificity mitogen-activated protein kinase kinase 1 (Homo sapiens) (UniProt Q02750). Description: Inhibition of MEK1 (unknown origin) assessed as remaining activity at 1 uM by Kinome scan method relative to control.
Series [8] concerns the target Dual specificity protein kinase CLK2 (Homo sapiens) (UniProt P49760). Description: Inhibition of CLK2 (unknown origin) assessed as remaining activity at 1 uM by Kinome scan method relative to control. Put shortly: as §1
For series [9], the target named is Tyrosine-protein kinase receptor UFO (Homo sapiens) (UniProt P30530). Description: Inhibition of AXL (unknown origin) assessed as remaining activity at 1 uM by Kinome scan method relative to control. A digest of the protocol:
(§2)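 Active-site-dependent competition-binding (KINOMEscan) panel of 468 kinases, test compound at 1 μM (from a 10 mM DMSO stock). Read-out is ctrl% = (test signal − positive control signal)/(negative control signal − positive control signal) × 100. DMSO is the negative control (100%) and a control compound is the positive control (0%). Lower ctrl% means tighter binding.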

Series [10] deals with Tyrosine-protein kinase Fes/Fps (Homo sapiens) (UniProt P07332). Description: Inhibition of FES (unknown origin) assessed as remaining activity at 1 uM by Kinome scan method relative to control.
The target in series [11] is Tyrosine-protein kinase Fyn (Homo sapiens) (UniProt P06241). Description: Inhibition of FYN (unknown origin) assessed as remaining activity at 1 uM by Kinome scan method relative to control.
The test system of series [12] is Hepatocyte growth factor receptor (Homo sapiens), P08581 [M1250T]. As to the kind of experiment: Inhibition of MET M1250T mutant (unknown origin) assessed as remaining activity at 1 uM by Kinome scan method relative to control.
The nature of series [13]: Tmax in male Sprague-Dawley rat at 10 mg/kg, po measured for 24 hrs by LC-MS/MS analysis. Type of series: ADME, organism-based. The note with it: in vivo.
In series [14] the test system is Mast/stem cell growth factor receptor Kit (Homo sapiens), P10721 [D816V]. As to the kind of experiment: Inhibition of KIT D816V mutant (unknown origin) assessed as remaining activity at 1 uM by Kinome scan method relative to control.
The next series concerns the target Aurora kinase B (Homo sapiens, UniProt Q96GD4). As to the kind of experiment: Inhibition of AURKB (unknown origin) in presence of ATP by enzymatic assay.
Series [15] addresses Serine/threonine-protein kinase B-raf (Homo sapiens) (UniProt P15056). Description: Inhibition of BRAF (unknown origin) assessed as remaining activity at 1 uM by Kinome scan method relative to control. A digest of the protocol:
as §2

Series [16] deals with Phosphatidylinositol 4,5-bisphosphate 3-kinase catalytic subunit gamma isoform (Homo sapiens, UniProt P48736). Description: Inhibition of PIK3CG (unknown origin) assessed as remaining activity at 1 uM by Kinome scan method relative to control.
For series [17], the target named is Mitogen-activated protein kinase kinase kinase 5 (Homo sapiens) (UniProt Q99683). As to the kind of experiment: Inhibition of ASK1 (unknown origin) assessed as remaining activity at 1 uM by Kinome scan method relative to control. A digest of the protocol: as §2
Series [18] concerns the target Rho-associated protein kinase 2 (Homo sapiens) (UniProt O75116). As to the kind of experiment: Inhibition of ROCK2 (unknown origin) assessed as remaining activity at 1 uM by Kinome scan method relative to control.
The target of series [19] is Serine/threonine-protein kinase ULK2 (Homo sapiens) (UniProt Q8IYT8). As to the kind of experiment: Inhibition of ULK2 (unknown origin) assessed as remaining activity at 1 uM by Kinome scan method relative to control.
Series [20] concerns the target Serine/threonine-protein kinase 10 (Homo sapiens) (UniProt O94804). Description: Inhibition of LOK (unknown origin) assessed as remaining activity at 1 uM by Kinome scan method relative to control.
For series [21], the target named is Epidermal growth factor receptor (Homo sapiens) (UniProt P00533). Description: Inhibition of EGFR (unknown origin) assessed as remaining activity at 1 uM by Kinome scan method relative to control.
In series [22] the target is Tyrosine-protein kinase ABL1 (Homo sapiens, UniProt P00519, Q252H). As to the kind of experiment: Inhibition of phosphorylated ABL1 Q252H mutant (unknown origin) in presence of ATP by enzymatic assay.
For series [23], the target named is Mitogen-activated protein kinase 4 (Homo sapiens) (UniProt P31152). Description: Inhibition of ERK4 (unknown origin) assessed as remaining activity at 1 uM by Kinome scan method relative to control.

Chain of Serine/threonine-protein kinase NIM1 (Homo sapiens) (Q8IY84 whole entry): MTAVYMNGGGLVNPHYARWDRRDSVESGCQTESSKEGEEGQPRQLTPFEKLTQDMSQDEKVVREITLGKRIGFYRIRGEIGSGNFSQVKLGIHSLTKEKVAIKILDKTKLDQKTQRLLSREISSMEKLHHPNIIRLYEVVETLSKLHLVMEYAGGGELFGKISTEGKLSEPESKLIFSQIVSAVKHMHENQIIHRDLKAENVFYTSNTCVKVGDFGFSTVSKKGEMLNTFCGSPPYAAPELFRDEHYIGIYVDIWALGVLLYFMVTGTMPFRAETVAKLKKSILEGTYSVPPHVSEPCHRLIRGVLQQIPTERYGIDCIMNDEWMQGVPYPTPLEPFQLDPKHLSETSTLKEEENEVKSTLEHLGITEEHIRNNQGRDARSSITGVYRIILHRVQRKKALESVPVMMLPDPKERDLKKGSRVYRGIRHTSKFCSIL
Chain of Serine/threonine-protein kinase ULK2 (Homo sapiens) (Q8IYT8 whole entry): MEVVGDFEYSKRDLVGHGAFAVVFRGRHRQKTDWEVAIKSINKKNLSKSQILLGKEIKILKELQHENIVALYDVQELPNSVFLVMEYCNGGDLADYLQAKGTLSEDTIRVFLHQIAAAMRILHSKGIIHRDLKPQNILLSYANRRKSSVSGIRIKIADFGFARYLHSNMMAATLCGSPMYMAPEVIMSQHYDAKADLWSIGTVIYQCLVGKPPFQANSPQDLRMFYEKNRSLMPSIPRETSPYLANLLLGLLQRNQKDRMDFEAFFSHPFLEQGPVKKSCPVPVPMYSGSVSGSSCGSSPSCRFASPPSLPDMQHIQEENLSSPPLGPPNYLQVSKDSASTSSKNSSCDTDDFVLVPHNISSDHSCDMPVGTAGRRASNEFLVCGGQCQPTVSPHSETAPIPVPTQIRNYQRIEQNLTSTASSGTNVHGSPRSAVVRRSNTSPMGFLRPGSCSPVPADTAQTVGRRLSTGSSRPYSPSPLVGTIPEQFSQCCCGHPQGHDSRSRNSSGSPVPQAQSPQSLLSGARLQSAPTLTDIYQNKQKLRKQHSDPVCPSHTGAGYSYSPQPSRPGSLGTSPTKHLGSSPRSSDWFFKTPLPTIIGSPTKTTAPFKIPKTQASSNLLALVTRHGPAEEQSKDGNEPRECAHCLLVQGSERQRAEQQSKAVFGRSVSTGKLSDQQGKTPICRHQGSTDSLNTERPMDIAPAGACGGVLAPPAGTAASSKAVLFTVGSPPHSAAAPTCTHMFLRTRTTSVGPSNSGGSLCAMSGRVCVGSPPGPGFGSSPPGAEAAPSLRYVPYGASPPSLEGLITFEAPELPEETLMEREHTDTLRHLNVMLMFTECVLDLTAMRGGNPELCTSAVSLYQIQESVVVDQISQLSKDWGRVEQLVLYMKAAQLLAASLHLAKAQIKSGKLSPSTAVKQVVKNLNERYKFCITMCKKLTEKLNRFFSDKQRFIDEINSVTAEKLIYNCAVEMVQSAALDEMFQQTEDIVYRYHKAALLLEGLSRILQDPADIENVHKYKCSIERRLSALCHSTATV
Chain of Serine/threonine-protein kinase B-raf (Homo sapiens) (P15056 whole entry): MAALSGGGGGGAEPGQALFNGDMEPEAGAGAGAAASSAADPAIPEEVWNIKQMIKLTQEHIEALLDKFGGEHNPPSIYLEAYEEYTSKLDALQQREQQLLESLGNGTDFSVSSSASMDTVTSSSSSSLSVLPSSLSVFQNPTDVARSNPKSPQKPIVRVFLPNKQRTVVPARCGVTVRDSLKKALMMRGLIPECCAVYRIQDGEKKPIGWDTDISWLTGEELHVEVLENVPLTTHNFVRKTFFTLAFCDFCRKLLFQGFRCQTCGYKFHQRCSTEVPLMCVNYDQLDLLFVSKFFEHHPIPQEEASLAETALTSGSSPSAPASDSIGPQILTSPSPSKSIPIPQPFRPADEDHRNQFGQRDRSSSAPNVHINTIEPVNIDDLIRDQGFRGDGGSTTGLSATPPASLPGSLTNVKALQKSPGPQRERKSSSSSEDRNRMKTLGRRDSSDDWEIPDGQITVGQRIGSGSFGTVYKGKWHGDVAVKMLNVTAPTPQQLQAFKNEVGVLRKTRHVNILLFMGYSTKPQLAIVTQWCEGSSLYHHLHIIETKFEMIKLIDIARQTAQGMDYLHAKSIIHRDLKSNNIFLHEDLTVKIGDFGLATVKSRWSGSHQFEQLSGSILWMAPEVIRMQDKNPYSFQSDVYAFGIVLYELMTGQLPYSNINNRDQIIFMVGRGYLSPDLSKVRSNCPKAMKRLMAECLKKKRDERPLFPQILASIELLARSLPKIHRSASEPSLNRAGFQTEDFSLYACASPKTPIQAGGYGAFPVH
Chain of Casein kinase I isoform gamma-1 (Homo sapiens) (Q9HCP0 whole entry, looked up, canonical isoform): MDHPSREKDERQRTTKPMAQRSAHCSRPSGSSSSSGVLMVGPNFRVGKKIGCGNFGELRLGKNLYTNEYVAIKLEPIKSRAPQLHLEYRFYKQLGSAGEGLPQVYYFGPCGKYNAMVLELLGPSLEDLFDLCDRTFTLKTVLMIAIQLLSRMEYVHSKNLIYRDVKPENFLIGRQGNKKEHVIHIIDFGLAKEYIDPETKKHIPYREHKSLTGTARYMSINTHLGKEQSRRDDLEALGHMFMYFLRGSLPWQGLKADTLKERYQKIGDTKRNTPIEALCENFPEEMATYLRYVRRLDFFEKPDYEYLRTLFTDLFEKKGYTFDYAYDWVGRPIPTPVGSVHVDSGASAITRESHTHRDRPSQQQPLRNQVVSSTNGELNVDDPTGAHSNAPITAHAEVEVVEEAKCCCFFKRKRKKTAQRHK
Chain of Rho-associated protein kinase 2 (Homo sapiens) (O75116 whole entry, looked up): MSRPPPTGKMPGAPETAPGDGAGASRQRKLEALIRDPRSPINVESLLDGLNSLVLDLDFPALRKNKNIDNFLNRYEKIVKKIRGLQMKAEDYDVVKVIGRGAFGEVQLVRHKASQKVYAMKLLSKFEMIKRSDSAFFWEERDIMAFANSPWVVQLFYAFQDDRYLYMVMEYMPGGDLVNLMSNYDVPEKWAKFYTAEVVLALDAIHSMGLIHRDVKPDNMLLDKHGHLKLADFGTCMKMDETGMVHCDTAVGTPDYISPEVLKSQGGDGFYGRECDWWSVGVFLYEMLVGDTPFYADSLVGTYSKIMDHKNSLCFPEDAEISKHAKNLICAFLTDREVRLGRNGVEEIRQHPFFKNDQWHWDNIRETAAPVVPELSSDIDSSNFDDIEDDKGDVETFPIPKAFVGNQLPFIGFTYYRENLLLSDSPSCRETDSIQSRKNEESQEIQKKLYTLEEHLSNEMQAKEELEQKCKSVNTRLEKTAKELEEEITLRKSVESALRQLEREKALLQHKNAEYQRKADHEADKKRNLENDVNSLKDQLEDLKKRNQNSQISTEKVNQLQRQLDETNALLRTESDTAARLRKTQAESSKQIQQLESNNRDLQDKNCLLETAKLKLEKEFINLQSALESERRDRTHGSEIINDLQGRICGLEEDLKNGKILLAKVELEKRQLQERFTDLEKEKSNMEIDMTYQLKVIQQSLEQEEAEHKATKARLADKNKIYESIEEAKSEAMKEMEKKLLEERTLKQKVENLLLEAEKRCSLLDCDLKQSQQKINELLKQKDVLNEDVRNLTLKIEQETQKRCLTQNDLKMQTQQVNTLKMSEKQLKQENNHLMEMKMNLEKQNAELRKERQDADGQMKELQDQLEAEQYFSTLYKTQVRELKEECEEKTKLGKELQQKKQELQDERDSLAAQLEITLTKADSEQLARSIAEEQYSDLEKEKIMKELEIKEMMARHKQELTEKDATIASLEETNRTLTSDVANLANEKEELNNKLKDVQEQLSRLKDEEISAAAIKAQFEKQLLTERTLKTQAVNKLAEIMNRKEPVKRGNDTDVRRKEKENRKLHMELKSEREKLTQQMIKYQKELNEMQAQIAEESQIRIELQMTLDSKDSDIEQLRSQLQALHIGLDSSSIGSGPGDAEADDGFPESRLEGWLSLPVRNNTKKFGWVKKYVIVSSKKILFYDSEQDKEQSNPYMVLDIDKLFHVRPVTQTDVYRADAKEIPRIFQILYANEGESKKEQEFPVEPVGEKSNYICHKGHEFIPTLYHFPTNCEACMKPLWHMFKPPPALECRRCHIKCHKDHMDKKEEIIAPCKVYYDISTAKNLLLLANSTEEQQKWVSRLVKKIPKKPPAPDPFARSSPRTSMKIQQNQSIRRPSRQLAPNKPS
Chain of Tyrosine-protein kinase receptor UFO (Homo sapiens) (P30530 whole entry): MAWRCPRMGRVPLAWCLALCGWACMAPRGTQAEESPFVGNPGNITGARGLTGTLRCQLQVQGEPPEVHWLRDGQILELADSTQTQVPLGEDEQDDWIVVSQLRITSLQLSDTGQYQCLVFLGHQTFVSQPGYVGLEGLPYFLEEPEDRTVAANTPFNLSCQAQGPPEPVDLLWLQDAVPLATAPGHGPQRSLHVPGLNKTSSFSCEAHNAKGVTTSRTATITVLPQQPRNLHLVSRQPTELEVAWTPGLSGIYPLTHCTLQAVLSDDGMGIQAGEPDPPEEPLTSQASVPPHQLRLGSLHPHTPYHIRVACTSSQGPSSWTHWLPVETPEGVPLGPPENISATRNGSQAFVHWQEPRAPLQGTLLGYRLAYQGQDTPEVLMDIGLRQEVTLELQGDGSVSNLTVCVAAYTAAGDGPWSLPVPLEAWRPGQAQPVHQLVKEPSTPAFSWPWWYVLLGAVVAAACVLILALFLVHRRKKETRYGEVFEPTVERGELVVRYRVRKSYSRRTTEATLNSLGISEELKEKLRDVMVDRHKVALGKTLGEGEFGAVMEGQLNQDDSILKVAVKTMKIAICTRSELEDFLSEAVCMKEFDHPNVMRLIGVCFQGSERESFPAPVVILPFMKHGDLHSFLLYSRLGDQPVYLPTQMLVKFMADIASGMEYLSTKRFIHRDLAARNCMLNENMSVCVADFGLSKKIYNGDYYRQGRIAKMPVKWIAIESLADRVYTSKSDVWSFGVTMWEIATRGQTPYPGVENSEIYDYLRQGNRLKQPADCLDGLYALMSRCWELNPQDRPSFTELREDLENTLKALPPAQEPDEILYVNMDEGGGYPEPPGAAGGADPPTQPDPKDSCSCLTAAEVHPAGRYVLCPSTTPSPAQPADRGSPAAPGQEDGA

With `CN1C(=O)c2sccc2N(C)c2nc(Nc3ccc(S(N)(=O)=O)cc3)ncc21`, the Activity in [1] came to 100%; in [2] it was 79%; in [3] it was 73%; in series [5] it was 61%; in [6] it was 60%; in series [7], 91%. Besides, the Activity was 71% in [8]; 86% in [9]; 39% in series [10]; 100% in series [11]; 81% in series [12]; 94% in series [14]. The Activity in series [15] stood at 100%; in [16], 0.15%; in [17], 100%; in series [18], 96%; in series [19], 4.8%; in series [20], 100%. In addition, the Activity is 100% in series [21] and 80% in [23]. Besides, the half-inhibitory concentration (IC50) in [4] is 38.2 nM; on Aurora kinase B, 19.1 nM; in [22], 11.6 nM. Also, the Tmax in series [13] came out at 3 h.
